Experimental data published in PMC9279635 (Acta Pharmaceutica Sinica. B, 2021).
Blank lines part the entries; values can stand above or below the compound they belong to.

Key:
KDR = KDR (Homo sapiens, UniProt P35968); experiment: ELISA kinase assay, KDR; format: biochemical; conditions: for inhibition at 0.1 µM: read-out: KDR inhibition @100 nmol/L
[1] = tested on: bleomycin-induced pulmonary fibrosis; experiment: BLM induced mouse lung fibrosis; format: in vivo, mice (C57BL/6)
In short: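 Bleomycin (1.7 U/kg) or saline is given intratracheally to mice. After 7 days, test compound is dosed once daily for 21 days (n = 6–9/group). Body weight is tracked over the period. On day 21, lung sections are stained with H&E, F4/80, Masson and COL-1, and H&E and Masson sections are scored. Data are mean ± SEM, analysed by one-way ANOVA with Fisher's LSD.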

DDR1 = DDR1 (Homo sapiens, UniProt Q08345); experiment: ELISA kinase assay, DDR1; format: biochemical
DDR2 = target: T1, DDR2 (Homo sapiens, UniProt Q16832); experiment: ELISA kinase assay, DDR2; format: biochemical; conditions: DDR2 IC50, two separate experiments
T1 sequence (Q16832 22-855): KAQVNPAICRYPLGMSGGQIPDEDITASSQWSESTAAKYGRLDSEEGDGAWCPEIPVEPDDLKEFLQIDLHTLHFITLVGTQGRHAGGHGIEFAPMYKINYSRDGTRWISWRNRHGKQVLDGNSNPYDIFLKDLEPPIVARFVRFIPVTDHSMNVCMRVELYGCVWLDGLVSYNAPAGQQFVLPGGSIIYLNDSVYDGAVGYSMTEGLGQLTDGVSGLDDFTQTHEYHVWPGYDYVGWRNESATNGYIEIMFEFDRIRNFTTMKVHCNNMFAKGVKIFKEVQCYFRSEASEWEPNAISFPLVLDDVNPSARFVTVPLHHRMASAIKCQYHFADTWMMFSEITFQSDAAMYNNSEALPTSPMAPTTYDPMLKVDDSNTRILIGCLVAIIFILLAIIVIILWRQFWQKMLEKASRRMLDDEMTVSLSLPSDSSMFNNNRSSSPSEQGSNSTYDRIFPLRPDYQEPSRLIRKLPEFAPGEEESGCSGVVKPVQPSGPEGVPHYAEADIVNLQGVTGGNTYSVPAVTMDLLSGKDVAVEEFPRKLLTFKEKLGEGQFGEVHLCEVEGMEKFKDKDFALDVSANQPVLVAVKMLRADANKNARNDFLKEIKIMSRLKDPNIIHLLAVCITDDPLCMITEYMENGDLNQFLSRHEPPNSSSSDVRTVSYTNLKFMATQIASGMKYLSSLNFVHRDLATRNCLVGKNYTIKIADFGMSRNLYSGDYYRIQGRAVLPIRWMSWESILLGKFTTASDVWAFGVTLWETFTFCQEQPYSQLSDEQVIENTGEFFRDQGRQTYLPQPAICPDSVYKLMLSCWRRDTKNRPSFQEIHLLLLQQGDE

[2] = tested on: DDR2 phosphorylation in MRC-5; experiment: DDR2 phosphorylation in TGF-β stimulated MRC-5; format: cell-based; conditions: 1 μmol/L, MRC-5, 24 h TGF-β stimulation
In short: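 Confluent MRC-5 fibroblasts are stimulated with TGF-β (5 ng/mL) and treated with a range of test compound concentrations for 24 h. Western blots are probed for phospho-DDR2, fibronectin, α-SMA, with GAPDH as loading control.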

ABL = ABL (Homo sapiens, UniProt P00519); experiment: Kinase selectivity test, ABL; format: biochemical; conditions: 10 nmol/L
Flt-3 = target: T2, Flt-3 (Homo sapiens, UniProt P36888); experiment: ELISA kinase assay, Flt-3; format: biochemical; conditions: for inhibition at 0.1 µM: read-out: Flt-3 inhibition@100 nmol/L
T2 sequence (P36888 27-993): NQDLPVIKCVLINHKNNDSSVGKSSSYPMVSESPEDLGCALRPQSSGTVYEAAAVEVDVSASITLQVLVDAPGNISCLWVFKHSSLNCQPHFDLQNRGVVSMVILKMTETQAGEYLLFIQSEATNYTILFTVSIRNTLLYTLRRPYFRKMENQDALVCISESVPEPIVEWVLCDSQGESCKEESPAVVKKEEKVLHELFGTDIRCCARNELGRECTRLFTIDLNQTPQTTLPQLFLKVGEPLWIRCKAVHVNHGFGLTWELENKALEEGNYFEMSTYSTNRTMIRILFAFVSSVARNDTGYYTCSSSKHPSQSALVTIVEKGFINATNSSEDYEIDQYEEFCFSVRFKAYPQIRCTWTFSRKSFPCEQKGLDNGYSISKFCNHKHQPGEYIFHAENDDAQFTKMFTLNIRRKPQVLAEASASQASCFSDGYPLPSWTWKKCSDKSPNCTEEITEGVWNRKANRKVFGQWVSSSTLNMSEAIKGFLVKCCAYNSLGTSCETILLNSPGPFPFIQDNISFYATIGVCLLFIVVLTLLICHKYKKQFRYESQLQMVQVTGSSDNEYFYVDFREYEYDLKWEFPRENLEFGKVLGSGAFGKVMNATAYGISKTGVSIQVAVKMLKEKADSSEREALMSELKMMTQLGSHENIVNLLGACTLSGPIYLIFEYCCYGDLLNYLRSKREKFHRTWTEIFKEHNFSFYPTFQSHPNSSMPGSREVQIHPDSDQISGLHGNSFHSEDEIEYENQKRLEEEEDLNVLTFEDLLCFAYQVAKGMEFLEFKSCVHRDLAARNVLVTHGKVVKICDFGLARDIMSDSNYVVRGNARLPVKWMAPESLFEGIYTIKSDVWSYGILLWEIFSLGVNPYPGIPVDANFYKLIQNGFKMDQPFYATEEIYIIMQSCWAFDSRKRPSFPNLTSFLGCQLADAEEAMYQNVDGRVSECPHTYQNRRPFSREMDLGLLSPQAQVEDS

RET = RET (Homo sapiens, UniProt P07949); experiment: ELISA kinase assay, RET; format: biochemical; conditions: for inhibition at 0.1 µM: read-out: RET inhibition @100 nmol/L
Chain of RET (P07949 29-1114): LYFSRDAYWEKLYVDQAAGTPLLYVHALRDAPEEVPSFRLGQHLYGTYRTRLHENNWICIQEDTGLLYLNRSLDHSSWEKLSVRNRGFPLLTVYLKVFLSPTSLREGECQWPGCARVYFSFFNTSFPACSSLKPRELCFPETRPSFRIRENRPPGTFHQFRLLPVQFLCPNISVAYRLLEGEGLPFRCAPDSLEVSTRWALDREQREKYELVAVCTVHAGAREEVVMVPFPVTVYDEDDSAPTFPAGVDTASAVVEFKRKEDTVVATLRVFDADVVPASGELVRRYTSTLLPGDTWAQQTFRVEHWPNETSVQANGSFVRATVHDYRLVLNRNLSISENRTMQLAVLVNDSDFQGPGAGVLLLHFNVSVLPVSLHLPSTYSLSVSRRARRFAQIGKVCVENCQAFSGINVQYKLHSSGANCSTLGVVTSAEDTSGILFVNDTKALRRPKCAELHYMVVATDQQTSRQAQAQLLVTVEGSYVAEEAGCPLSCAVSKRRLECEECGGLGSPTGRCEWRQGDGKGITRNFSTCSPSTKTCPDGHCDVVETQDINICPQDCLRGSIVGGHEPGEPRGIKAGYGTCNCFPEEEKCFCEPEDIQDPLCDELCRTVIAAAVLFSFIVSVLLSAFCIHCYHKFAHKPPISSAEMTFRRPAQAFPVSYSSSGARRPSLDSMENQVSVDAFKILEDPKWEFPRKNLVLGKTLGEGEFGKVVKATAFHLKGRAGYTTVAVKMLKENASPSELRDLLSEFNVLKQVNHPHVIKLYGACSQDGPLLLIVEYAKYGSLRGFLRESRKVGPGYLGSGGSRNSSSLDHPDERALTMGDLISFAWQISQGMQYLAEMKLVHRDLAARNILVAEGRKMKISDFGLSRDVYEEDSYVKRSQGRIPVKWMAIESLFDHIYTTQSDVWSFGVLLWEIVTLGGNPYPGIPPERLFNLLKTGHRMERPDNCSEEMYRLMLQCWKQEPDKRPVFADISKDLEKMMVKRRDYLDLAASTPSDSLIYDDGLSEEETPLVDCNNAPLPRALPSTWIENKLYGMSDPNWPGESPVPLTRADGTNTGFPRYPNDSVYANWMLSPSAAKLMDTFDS

Chain of KDR (P35968 20-1356): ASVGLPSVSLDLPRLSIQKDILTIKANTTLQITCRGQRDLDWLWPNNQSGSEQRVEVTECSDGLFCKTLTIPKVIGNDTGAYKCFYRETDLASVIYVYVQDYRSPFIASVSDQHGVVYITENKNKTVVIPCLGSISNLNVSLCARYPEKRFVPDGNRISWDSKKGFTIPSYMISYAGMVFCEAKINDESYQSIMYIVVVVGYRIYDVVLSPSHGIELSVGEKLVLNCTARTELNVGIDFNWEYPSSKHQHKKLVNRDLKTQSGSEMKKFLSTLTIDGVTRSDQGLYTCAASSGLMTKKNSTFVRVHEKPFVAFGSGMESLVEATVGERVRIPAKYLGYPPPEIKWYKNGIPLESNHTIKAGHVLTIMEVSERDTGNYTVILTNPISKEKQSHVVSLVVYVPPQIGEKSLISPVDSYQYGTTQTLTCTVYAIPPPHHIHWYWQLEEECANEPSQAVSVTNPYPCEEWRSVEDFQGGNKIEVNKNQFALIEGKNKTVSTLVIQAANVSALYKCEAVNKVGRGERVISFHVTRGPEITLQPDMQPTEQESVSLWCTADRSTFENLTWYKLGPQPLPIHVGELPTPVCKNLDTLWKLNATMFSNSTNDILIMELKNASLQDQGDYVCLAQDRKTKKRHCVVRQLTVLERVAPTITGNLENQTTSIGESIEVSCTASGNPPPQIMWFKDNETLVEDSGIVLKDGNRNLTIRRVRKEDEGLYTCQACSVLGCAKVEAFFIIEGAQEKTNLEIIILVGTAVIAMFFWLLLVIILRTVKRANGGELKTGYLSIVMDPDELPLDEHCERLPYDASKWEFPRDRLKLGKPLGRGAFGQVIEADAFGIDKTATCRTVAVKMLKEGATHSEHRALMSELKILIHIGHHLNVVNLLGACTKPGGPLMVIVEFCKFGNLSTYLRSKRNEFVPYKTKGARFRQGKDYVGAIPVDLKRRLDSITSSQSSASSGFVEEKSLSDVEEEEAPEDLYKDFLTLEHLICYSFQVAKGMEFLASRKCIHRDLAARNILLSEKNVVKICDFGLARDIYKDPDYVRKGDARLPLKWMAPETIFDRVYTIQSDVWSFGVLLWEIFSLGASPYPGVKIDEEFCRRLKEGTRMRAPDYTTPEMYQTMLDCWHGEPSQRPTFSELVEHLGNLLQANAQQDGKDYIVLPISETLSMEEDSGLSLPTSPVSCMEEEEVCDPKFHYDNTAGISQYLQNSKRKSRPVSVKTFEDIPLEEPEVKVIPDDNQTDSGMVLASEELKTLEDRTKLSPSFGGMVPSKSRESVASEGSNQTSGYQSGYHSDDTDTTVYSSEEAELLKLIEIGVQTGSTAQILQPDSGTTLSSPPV
Chain of DDR1 (Q08345 19-913): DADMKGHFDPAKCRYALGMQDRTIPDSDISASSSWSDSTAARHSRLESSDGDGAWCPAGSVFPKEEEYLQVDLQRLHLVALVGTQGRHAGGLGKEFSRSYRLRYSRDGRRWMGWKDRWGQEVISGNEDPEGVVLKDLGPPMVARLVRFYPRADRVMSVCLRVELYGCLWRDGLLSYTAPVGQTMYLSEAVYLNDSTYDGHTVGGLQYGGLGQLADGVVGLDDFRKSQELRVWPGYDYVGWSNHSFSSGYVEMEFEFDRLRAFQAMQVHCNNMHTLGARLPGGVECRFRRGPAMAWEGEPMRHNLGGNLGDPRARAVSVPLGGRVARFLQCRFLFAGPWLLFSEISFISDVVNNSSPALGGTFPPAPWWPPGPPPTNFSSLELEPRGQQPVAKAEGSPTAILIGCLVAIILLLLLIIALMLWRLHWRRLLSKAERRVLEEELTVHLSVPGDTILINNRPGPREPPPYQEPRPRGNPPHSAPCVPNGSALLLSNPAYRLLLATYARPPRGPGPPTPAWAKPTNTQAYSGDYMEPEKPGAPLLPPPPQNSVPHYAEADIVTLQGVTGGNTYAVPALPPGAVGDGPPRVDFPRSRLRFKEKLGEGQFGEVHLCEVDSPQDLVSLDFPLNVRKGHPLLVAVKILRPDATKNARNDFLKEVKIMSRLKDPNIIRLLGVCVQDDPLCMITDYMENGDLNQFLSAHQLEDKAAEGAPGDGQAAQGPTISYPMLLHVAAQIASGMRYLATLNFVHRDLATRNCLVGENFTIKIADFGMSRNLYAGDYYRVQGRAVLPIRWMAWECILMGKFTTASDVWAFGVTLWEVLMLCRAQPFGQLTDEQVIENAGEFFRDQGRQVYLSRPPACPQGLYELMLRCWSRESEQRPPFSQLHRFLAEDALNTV
Chain of ABL (P00519 whole entry): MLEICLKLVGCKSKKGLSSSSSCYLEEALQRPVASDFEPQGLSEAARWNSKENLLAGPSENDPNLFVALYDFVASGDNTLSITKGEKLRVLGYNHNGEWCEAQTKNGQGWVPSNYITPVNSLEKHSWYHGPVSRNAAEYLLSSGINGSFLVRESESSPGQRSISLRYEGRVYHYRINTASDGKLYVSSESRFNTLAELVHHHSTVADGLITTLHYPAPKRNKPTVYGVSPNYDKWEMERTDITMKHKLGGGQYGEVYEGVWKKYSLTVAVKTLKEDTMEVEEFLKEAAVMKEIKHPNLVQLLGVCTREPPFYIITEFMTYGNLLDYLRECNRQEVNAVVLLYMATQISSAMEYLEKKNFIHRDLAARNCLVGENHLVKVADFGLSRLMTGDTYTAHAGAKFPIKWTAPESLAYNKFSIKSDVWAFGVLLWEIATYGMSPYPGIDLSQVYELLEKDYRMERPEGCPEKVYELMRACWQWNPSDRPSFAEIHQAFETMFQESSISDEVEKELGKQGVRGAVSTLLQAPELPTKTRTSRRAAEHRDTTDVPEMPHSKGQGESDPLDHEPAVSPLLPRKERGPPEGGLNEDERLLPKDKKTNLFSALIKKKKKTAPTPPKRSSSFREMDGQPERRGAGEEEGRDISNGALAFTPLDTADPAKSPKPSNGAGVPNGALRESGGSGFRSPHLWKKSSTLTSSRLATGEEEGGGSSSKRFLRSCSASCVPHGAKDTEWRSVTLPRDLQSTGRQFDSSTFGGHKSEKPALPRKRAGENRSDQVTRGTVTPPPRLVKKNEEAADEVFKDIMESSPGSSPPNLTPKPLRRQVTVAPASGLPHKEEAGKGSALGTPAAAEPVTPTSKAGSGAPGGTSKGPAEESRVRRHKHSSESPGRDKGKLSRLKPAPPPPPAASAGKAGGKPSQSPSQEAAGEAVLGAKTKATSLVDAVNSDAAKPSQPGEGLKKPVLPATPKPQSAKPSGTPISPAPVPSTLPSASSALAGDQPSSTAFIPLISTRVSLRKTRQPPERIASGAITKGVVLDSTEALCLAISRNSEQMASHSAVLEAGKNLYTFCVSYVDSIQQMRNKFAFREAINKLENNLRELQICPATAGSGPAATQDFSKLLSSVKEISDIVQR

inhibition at 0.1 µM (KDR): 89.3%
SMILES: Cc1ccc(NC(=O)Nc2cccc(C(F)(F)F)c2)cc1-c1ccc2nc(Nc3cnn(C)c3)ncc2c1 [Compound 37, 1-(4-Methyl-3-(2-((1-methyl-1H-pyrazol-4-yl)amino)quinazolin-6-yl)phenyl)-3-(3-(trifluoromethyl)phenyl)urea]

SMILES: COC(=O)c1ccc2c(c1)NC(=O)/C2=C(\Nc1ccc(N(C)C(=O)CN2CCN(C)CC2)cc1)c1ccccc1 [nintedanib]
weight of mice at the end of the treatment ([1]; 60 mg/kg once daily): 24.54 ± 2.09 g
weight recovery ratio ([1]; BLM mice, 60 mg/kg): 12.93%
Masson score ([1]; BLM mice, 60 mg/kg, vehicle 2.67 ± 0.57, scale 1–4): 1.89 ± 0.55

IC50 (DDR1): 13.8 nM
IC50 (DDR2): 2.8 ± 0.5 nM
SMILES: Cc1ccc(C(=O)Nc2cccc(C(F)(F)F)c2)cc1-c1ccc2nc(Nc3cnn(C4CC4)c3)ncc2c1 [Compound 24, 3-(2-((1-Cyclopropyl-1H-pyrazol-4-yl)amino)quinazolin-6-yl)-4-methyl-N-(3-(trifluoromethyl)phenyl)benzamide]
inhibition of DDR2 phosphorylation [2]: high inhibitory activity

inhibition at 0.1 µM (KDR): 70.2%
SMILES: Cc1ccc(NC(=O)C(C)c2cccc(C(F)(F)F)c2)cc1-c1ccc2nc(Nc3cnn(C)c3)ncc2c1 (stereo not drawn) [Compound 39, N-(4-Methyl-3-(2-((1-methyl-1H-pyrazol-4-yl)amino)quinazolin-6-yl)phenyl)-2-(3-(trifluoromethyl)phenyl)propanamide]

KDR inhibition ratio (KDR; 10 nmol/L): over 50%
inhibition at 0.1 µM (KDR): 100%
IC50 (DDR1): 16 nM
ABL inhibition ratio (ABL): over 50%
inhibition at 0.1 µM (Flt-3): 0%
SMILES: O=C(Nc1cccc(C(F)(F)F)c1)c1ccc(C2CC2)c(-c2ccc3nc(Nc4cnn(C5CC5)c4)ncc3c2)c1 [Compound 36, 4-Cyclopropyl-3-(2-((1-cyclopropyl-1H-pyrazol-4-yl)amino)quinazolin-6-yl)-N-(3-(trifluoromethyl)phenyl)benzamide]
inhibition of DDR2 phosphorylation [2]: high inhibitory activity

IC50 (DDR1): 9.74 nM
SMILES: Cc1ccc(C(=O)Nc2cccc(C(F)(F)F)c2)cc1-c1ccc2cn[nH]c2c1 [Compound 7, 3-(1H-Indazol-6-yl)-4-methyl-N-(3-(trifluoromethyl)phenyl)benzamide]

inhibition at 0.1 µM (Flt-3): 61.8%
IC50 (DDR2): 4.1 ± 0.7 nM
inhibition at 0.1 µM (RET): 77.1%
SMILES: CCc1ccc(C(=O)Nc2cccc(C(F)(F)F)c2)cc1-c1ccc2nc(Nc3cnn(C)c3)ncc2c1 [Compound 32, 4-Ethyl-3-(2-((1-methyl-1H-pyrazol-4-yl)amino)quinazolin-6-yl)-N-(3-(trifluoromethyl)phenyl)benzamide]

inhibition at 0.01 µM (Flt-3; read-out: Flt-3 inhibition @10 nmol/L): 97%
IC50 (DDR2): 2.8 ± 0.2 nM
inhibition at 0.01 µM (RET; read-out: RET inhibition @10 nmol/L): 93.2%
SMILES: Cc1ccc(C(=O)Nc2cc(CN3CCCN(C)CC3)cc(C(F)(F)F)c2)cc1-c1ccc2nc(Nc3cnn(C)c3)ncc2c1 [Compound 30, 4-Methyl-N-(3-((4-methyl-1,4-diazepan-1-yl)methyl)-5-(trifluoromethyl)phenyl)-3-(2-((1-methyl-1H-pyrazol-4-yl)amino)quinazolin-6-yl)benzamide]

inhibition at 0.1 µM (KDR): 94%
SMILES: Cc1ccc(C(=O)NCc2cccc(C(F)(F)F)c2)cc1-c1ccc2nc(Nc3cnn(C)c3)ncc2c1 [Compound 38, 4-Methyl-3-(2-((1-methyl-1H-pyrazol-4-yl)amino)quinazolin-6-yl)-N-(3-(trifluoromethyl)benzyl)benzamide]

inhibition at 0.1 µM (Flt-3): 59.7%
IC50 (DDR2): 2.3 ± 0.5 nM
inhibition at 0.1 µM (RET): 41.3%
SMILES: COc1ccc(C(=O)Nc2cccc(C(F)(F)F)c2)cc1-c1ccc2nc(Nc3cnn(C)c3)ncc2c1 [Compound 33, 4-Methoxy-3-(2-((1-methyl-1H-pyrazol-4-yl)amino)quinazolin-6-yl)-N-(3-(trifluoromethyl)phenyl)benzamide]

inhibition at 0.1 µM (KDR): 26.9%
IC50 (DDR2): 4.3 ± 1 nM
SMILES: Cc1ccc(C(C)NC(=O)c2cccc(C(F)(F)F)c2)cc1-c1ccc2nc(Nc3cnn(C4CC4)c3)ncc2c1 (stereo not drawn) [Compound 43, N-(1-(3-(2-((1-Cyclopropyl-1H-pyrazol-4-yl)amino)quinazolin-6-yl)-4-methylphenyl)ethyl)-3-(trifluoromethyl)benzamide]
